Measurements from ChEMBL document CHEMBL4725350, “2-Oxaadamant-1-yl Ureas as Soluble Epoxide Hydrolase Inhibitors: In Vivo Evaluation in a Murine Model of Acute Pancreatitis” (J Med Chem, 2020).
In brackets after ≈: the same amount, converted by molar mass. Activity calls are given as the source filed them. The calls are words filed in the database; no cut-off is given here.

Columns and labels:
[1] = molecular target: T1, Bifunctional epoxide hydrolase 2 (Homo sapiens, UniProt P34913); assay: Inhibition of recombinant human soluble epoxide hydrolase using CMNPC as substrate preincubated for 5 mins followed by substrate addition and measured at 30 secs interval for 10 mins by fluorescence assay
T1 sequence (P34913 whole entry): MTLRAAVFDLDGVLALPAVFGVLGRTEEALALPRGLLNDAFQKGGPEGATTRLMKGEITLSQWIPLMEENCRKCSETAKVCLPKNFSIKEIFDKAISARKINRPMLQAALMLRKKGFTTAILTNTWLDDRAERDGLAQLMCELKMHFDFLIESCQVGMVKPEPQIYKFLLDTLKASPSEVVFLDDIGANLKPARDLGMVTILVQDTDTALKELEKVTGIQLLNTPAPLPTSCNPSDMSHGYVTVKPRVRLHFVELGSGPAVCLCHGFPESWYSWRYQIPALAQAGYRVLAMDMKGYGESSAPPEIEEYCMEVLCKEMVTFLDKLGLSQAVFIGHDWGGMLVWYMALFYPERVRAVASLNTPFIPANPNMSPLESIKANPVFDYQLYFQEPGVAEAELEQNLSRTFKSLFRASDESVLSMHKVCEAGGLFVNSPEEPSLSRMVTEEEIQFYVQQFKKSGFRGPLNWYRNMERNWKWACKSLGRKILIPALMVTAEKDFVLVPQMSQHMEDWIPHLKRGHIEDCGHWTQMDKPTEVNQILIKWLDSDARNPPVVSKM

[2] = Apparent permeability across apical to basolateral side in human Caco-2 cells at 10 uM measured after 2 hrs by LC-MS/MS analysis; details: caco-2, 2 h
[3] = physchem; details: 1% DMSO/99% PBS buffer solution
[4] = Apparent permeability across basolateral to apical side in human Caco-2 cells at 10 uM measured after 2 hrs by LC-MS/MS analysis; details: caco-2, 2 h
[5] = Efflux ratio of apparent permeability across basolateral to apical side over apical to basolateral side in human Caco-2 cells at 10 uM measured after 2 hrs by LC-MS/MS analysis
[6] = molecular target: T2, Bifunctional epoxide hydrolase 2 (Mus musculus, UniProt P34914); assay: Inhibition of recombinant mouse soluble epoxide hydrolase using CMNPC as substrate preincubated for 5 mins followed by substrate addition and measured at 30 secs interval for 10 mins by fluorescence assay
T2 sequence (P34914 whole entry): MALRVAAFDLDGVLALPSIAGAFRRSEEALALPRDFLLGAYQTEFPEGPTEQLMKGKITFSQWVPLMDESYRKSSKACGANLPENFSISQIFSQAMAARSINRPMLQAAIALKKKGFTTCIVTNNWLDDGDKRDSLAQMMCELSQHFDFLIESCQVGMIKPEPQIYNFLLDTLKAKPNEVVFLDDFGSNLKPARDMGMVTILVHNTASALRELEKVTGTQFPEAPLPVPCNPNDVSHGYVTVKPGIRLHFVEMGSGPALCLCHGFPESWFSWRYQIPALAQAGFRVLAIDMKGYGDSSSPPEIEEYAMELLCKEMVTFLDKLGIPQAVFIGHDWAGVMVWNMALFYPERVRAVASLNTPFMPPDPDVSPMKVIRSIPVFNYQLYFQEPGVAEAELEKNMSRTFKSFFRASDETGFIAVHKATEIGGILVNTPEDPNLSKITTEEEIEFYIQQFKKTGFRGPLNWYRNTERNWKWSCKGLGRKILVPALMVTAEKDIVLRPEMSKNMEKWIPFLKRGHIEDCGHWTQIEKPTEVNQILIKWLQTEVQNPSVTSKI
Outline: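 Purified recombinant enzyme was preincubated with inhibitor (0.4–100,000 nM final) for 5 min at 30 °C in 100 mM sodium phosphate, pH 7.4, with 0.1 mg/mL BSA and 1% DMSO. CMNPC was added at 5 μM final. 6-Methoxynaphthaldehyde fluorescence (ex 330/em 465 nm) was read every 30 s for 10 min. IC50 values are averages of three replicates.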

[7] = molecular target: T3, Prostaglandin G/H synthase 2 (Homo sapiens) (UniProt P35354); assay: Inhibition of recombinant human COX2 using arachidonic acid as substrate measured after 5 mins by fluorescence assay
T3 sequence (whole entry): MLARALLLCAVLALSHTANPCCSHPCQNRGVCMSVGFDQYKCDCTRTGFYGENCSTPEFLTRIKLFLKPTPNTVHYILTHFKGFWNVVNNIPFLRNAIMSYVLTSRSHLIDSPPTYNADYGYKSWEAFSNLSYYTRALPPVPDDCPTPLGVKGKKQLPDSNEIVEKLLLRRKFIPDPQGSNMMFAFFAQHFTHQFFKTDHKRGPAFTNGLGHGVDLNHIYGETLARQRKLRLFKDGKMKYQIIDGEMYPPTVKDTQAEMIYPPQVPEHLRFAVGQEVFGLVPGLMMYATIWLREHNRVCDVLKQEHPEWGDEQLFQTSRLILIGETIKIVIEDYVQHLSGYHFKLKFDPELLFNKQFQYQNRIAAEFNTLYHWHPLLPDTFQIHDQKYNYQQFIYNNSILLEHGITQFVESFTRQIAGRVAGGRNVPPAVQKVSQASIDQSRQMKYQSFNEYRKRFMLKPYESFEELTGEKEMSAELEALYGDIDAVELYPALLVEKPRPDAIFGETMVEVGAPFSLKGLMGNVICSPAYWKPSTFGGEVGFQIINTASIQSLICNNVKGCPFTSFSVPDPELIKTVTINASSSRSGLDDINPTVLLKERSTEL

[8] = molecular target: T4, Polyunsaturated fatty acid 5-lipoxygenase (Homo sapiens) (UniProt P09917); assay: Inhibition of recombinant human full-length LOX5 (1 to 674 residues) expressed in insect cells using arachidonic acid as substrate preincubated for 10 mins followed by substrate addition measured after 20 mins by H2DCFDA probe based fluorescence assay; details: time 30.0 min
T4 sequence (whole entry): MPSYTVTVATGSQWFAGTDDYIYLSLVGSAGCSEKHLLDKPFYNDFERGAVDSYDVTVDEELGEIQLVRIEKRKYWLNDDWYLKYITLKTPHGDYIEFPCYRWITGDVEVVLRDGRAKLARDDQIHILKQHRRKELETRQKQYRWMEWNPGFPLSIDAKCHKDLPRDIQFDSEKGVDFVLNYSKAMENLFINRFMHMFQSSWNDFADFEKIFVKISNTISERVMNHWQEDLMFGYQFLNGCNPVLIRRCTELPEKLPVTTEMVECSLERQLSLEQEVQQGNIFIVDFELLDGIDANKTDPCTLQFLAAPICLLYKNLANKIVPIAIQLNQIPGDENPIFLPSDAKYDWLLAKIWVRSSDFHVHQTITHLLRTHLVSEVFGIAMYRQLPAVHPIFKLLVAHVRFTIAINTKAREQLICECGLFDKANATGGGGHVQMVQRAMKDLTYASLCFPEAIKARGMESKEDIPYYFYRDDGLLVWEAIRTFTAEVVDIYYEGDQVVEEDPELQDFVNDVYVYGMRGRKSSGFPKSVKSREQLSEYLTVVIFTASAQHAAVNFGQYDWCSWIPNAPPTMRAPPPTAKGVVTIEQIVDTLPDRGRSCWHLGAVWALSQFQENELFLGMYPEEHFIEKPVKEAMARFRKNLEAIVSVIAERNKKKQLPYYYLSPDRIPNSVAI

[9] = Cytotoxicity against human PBMC assessed as reduction in cell viability measured after 72 hrs by ATPlite assay; details: read-out: LC50 (the source's name)
[10] = Stability in human liver microsomes assessed as parent compound remaining measured after 60 mins in presence of NADPH by LC-MS/MS analysis; type: ADME, Microsome; details: read-out: Stabilty
Outline: (§1)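 Compound is incubated at 37 °C with human, mouse or rat liver microsomes in 50 mM phosphate buffer pH 7.4. […] Samples at 0–60 min are quenched into acetonitrile; percent parent remaining at 60 min is reported. Testosterone is the positive control.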

[11] = test system: THLE-2; assay: Cytotoxicity against human THLE-2 cells assessed as reduction in cell viability measured after 72 hrs by ATPlite assay; type: cell-based; details: thle-2, 72 h, read-out: LC50 (the source's name)
Outline: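 THLE-2 cells were grown in BEGM with 0.7 μg/mL phosphoethanolamine, 0.5 ng/mL EGF and 10% FBS, plated at 10,000 cells/well and left to adhere for 24 h. Cells were exposed to 0–100 μM final (1% DMSO) for 72 h at 37 °C, 5% CO2.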

[12] = Stability in rat liver microsomes assessed as parent compound remaining measured after 60 mins in presence of NADPH by LC-MS/MS analysis; type: ADME, Microsome; details: read-out: Stabilty; outline: as §1
[13] = Stability in mouse liver microsomes assessed as parent compound remaining measured after 60 mins in presence of NADPH by LC-MS/MS analysis; type: ADME, Microsome; details: read-out: Stabilty; outline: as §1

Row | Compound | IC50 [1] [nM] | IC50 [6] [nM] | also measured
1 | O=C(Nc1ncncn1)NC12CC3CC(CC(C3)O1)C2 | 1450 | – | –
2 | O=C(NC12CC3CC(CC(C3)O1)C2)N[C@H]1CC[C@H](Oc2ccc(C(=O)O)cc2)CC1 | 9 | – | Papp [2]: 0.14 ×10⁻⁶ cm/s; solubility kinetic at 2 h [3]: > 100 µM; Papp [4]: 7.55 ×10⁻⁶ cm/s; efflux ratio at 2 h, 10 µM [5]: 55.4
3 | O=C(NC1CCN(Cc2ccccc2)CC1)NC12CC3CC(CC(C3)O1)C2 | 1090 | – | –
4 | CNc1nc(C)nc(N2CCC(NC(=O)NC34CC5CC(CC(C5)O3)C4)CC2)n1 | 496 | 365 | –
5 | CCC(=O)N1CCC(NC(=O)NC23CC4CC(CC(C4)O2)C3)CC1 | 356 | 234 | inhibition [7]: inactive; inhibition [8]: inactive
6 | O=C(Nc1cc(Cl)cc(OC(F)(F)F)c1)NC12CC3CC(CC(C3)O1)C2 | 52.6 | 1860 | –
7 | O=C(NC1CCN(C(=O)C2CC2)CC1)NC12CC3CC(CC(C3)O1)C2 | 213 | 130 | –
8 | CS(=O)(=O)N1CCC(NC(=O)NC23CC4CC(CC(C4)O2)C3)CC1 | 247 | 174 | –
9 | O=C(Nc1cccc(S(F)(F)(F)(F)F)c1)NC12CC3CC(CC(C3)O1)C2 | 35.9 | 723 | –
10 | O=C(NC1CCN(C(=O)c2ccccc2F)CC1)NC12CC3CC(CC(C3)O1)C2 | – | 75.9 | CC50 [9]: > 20000 nM; solubility kinetic at 2 h [3]: > 100 µM; remaining at 1 h [10]: 30.2%; inhibition [7]: inactive; CC50 [11]: > 100000 nM; remaining at 1 h [12]: 19.3%; inhibition [8]: inactive; remaining at 1 h [13]: 39.5%
11 | O=C(Nc1ccc(Cl)c(C(F)(F)F)c1)NC12CC3CC(CC(C3)O1)C2 | 19.7 | 344 | –
12 | O=C(Nc1ccon1)NC12CC3CC(CC(C3)O1)C2 | 911 | 3850 | –
13 | O=C(Nc1nc2ccccc2s1)NC12CC3CC(CC(C3)O1)C2 | 782 | 14700 | –
14 | O=C(Nc1ccc(F)c(F)c1F)NC12CC3CC(CC(C3)O1)C2 | – | 553 | Papp [2]: 16.8 ×10⁻⁶ cm/s; solubility kinetic at 2 h [3]: 27 µM (≈ 8.81 µg/mL); Papp [4]: 15.1 ×10⁻⁶ cm/s
15 | O=C(Nc1ccc(F)c(F)c1F)NC12CC3CC(CC(C3)C1)C2 | – | – | Papp [2]: 0.67 ×10⁻⁶ cm/s; solubility kinetic at 2 h [3]: 16 µM (≈ 5.19 µg/mL); Papp [4]: 0.46 ×10⁻⁶ cm/s
16 | CC(=O)c1ccc(N2CCC(NC(=O)NC34CC5CC(CC(C5)O3)C4)CC2)cc1 | – | 107 | solubility kinetic at 2 h [3]: 81.5 µM (≈ 32.4 µg/mL); remaining at 1 h [10]: 40%; CC50 [11]: > 100000 nM; remaining at 1 h [12]: 84%; remaining at 1 h [13]: 73%
17 | O=C(NC1CCN(C(=O)C2CCOCC2)CC1)NC12CC3CC(CC(C3)O1)C2 | 491 | 512 | –
18 | O=C(NC1CCN(C(=O)c2cccnc2)CC1)NC12CC3CC(CC(C3)O1)C2 | 159 | 291 | –
